Activity calls are given as the source filed them. No cut-off for these calls is given here.
How the values were obtained:
[1] = test system: Staphylococcus aureus; test: Antibacterial activity against methicillin-resistant Staphylococcus aureus isolate M7 after 16 to 20 hrs by broth microdilution method; assay type: functional
Outline: (§1)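 CLSI broth microdilution in cation-adjusted Mueller-Hinton broth. A 4-6 h culture was diluted to about 10⁶ CFU/mL and mixed 1:1 with twofold compound dilutions (256–0.5 µg/mL before mixing) prepared from aqueous stocks. Plates were incubated at 37 °C for 16-20 h. Each concentration was tested in duplicate, and the experiment was repeated at least twice.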

[2] = test system: Escherichia coli; test: Induction of inner membrane permeabilization in Escherichia coli ATCC 25922 at 20 ug/ml measured every 2 mins for 12 mins by propidium iodide staining based fluorescence assay; assay type: functional, organism-based
Outline: (§2)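 Mid-log cells (~10^8 CFU/mL) pre-incubated with propidium iodide (10 µM, 50 µL), 30 min for S. aureus and 40 min for E. coli. Fluorescence (ex 535/em 617 nm) read for 8 min, then compound added to 20 µg/mL final and monitored every 2 min for 12 min. Water-treated control.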

[3] = test system: Staphylococcus aureus; test: Antibacterial activity against methicillin-resistant Staphylococcus aureus isolate M10 after 16 to 20 hrs by broth microdilution method; assay type: functional; outline: as §1
[4] = test system: Escherichia coli; test: Induction of outer membrane permeabilization in Escherichia coli ATCC 25922 at 20 ug/ml measured every 2 mins for 12 mins by NPN staining based fluorescence assay; assay type: functional, organism-based
Outline: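 Mid-log E. coli (~10^8 CFU/mL) in black plates pre-incubated about 40 min with NPN (10 µM, 50 µL). Baseline read 8 min (ex 350/em 420 nm), then compound added to 20 µg/mL final and fluorescence followed every 2 min for 12 min. Water-treated control.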

[5] = test system: Staphylococcus aureus; test: Antibacterial activity against methicillin-resistant Staphylococcus aureus isolate M2 after 16 to 20 hrs by broth microdilution method; assay type: functional; outline: as §1
[6] = test system: Staphylococcus aureus; test: Antibacterial activity against methicillin-resistant Staphylococcus aureus isolate M6 after 16 to 20 hrs by broth microdilution method; assay type: functional; outline: as §1
[7] = test system: Staphylococcus aureus; test: Antibacterial activity against methicillin-resistant Staphylococcus aureus isolate M8 after 16 to 20 hrs by broth microdilution method; assay type: functional; outline: as §1
[8] = Hemolytic activity in sheep RBC after 1 hr; assay type: ADME, cell-based, Ovis aries, Erythrocyte; details: sheep red blood cells (erythrocytes)
Outline: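 Sheep RBCs suspended at 5% in PBS; 150 µL added to 50 µL compound dilutions (5120 to 10 µg/mL series). Incubated 1 h at 37 °C, then centrifuged; supernatant absorbance read at 540 nm. Lysis (%) = (A−A0)/(Atotal−A0)×100, with untreated 5% RBC as A0 and 0.1% Triton X-100 as total.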

[9] = test system: Staphylococcus aureus; test: Antibacterial activity against methicillin-resistant Staphylococcus aureus isolate M4 after 16 to 20 hrs by broth microdilution method; assay type: functional; outline: as §1
[10] = test system: Staphylococcus aureus; test: Antibacterial activity against methicillin-resistant Staphylococcus aureus isolate M3 after 16 to 20 hrs by broth microdilution method; assay type: functional; outline: as §1
[11] = test system: Salmonella enterica; test: Antibacterial activity against Salmonella enterica after 16 to 20 hrs by broth microdilution method; assay type: functional
Outline: (§3)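 Broth microdilution per CLSI in cation-adjusted Mueller-Hinton broth; 4-6 h cultures (~10⁸ CFU/mL) diluted to ~10⁶ CFU/mL and mixed 1:1 with twofold dilutions of water-dissolved compound (256 to 0.5 µg/mL). Incubated 16-20 h at 37 °C; MIC read visually. Each concentration run in duplicate, whole experiment repeated at least twice. MRSA, KPC and NDM-1 strains were clinical isolates.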

[12] = test system: Staphylococcus aureus; test: Induction of cytoplasmic membrane depolarization in Staphylococcus aureus ATCC 29213 at 20 ug/ml measured every 2 mins for 12 mins by diSC35 staining based fluorescence assay; assay type: functional, organism-based
Outline: (§4)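 Mid-log cells (4–6 h) pelleted, washed and resuspended (~10^8 CFU/mL) in PBS for S. aureus, or in 5 mM HEPES, 5 mM glucose and 100 mM KCl (1:1:1) for E. coli. Preloaded with diSC35 (10 µM, 50 µL), 30 min for S. aureus and 40 min plus EDTA (200 µM, 50 µL) for E. coli. Baseline read 8 min (ex 622/em 670 nm), then compound added to 20 µg/mL final and read every 2 min for 12 min. Water control.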

[13] = test system: Staphylococcus aureus; test: Induction of inner membrane permeabilization in Staphylococcus aureus ATCC 29213 at 20 ug/ml measured every 2 mins for 12 mins by propidium iodide staining based fluorescence assay; assay type: functional, organism-based; outline: as §2
[14] = test system: Staphylococcus aureus; test: Antibacterial activity against methicillin-resistant Staphylococcus aureus after 16 to 20 hrs by broth microdilution method; assay type: functional; outline: as §1
[15] = test system: Escherichia coli; test: Antibacterial activity against Escherichia coli ATCC 25922 after 16 to 20 hrs by broth microdilution method; assay type: functional; outline: as §3
[16] = test system: Enterococcus faecalis; test: Antibacterial activity against Enterococcus faecalis after 16 to 20 hrs by broth microdilution method; assay type: functional; outline: as §3
[17] = test system: Staphylococcus aureus; test: Antibacterial activity against Staphylococcus aureus ATCC 29213 after 16 to 20 hrs by broth microdilution method; assay type: functional; outline: as §1
[18] = test system: Staphylococcus aureus; test: Antibacterial activity against methicillin-resistant Staphylococcus aureus isolate M5 after 16 to 20 hrs by broth microdilution method; assay type: functional; outline: as §1
[19] = test system: Staphylococcus aureus; test: Antibacterial activity against methicillin-resistant Staphylococcus aureus isolate M1 after 16 to 20 hrs by broth microdilution method; assay type: functional; outline: as §1
[20] = test system: Escherichia coli; test: Induction of cytoplasmic membrane depolarization in Escherichia coli ATCC 25922 at 20 ug/ml measured every 2 mins for 12 mins by diSC35 staining based fluorescence assay; assay type: functional, organism-based; outline: as §4
[21] = test system: Staphylococcus aureus; test: Antibacterial activity against methicillin-resistant Staphylococcus aureus isolate M9 after 16 to 20 hrs by broth microdilution method; assay type: functional; outline: as §1

CCCCCCCCN(CCCCCCCC)C(=O)[C@@H](N)[C@@H](C)CC.Cl
MIC [1]: 4 µg/mL | Activity [2]: Active | MIC [3]: 4 µg/mL | Activity [4]: Active | MIC [5]: 4 µg/mL | MIC [6]: 4 µg/mL | MIC [7]: 4 µg/mL | HC50 at 1 h [8]: 293 µg/mL | MIC [9]: 4 µg/mL | MIC [10]: 4 µg/mL | MIC [11]: > 128 µg/mL | Activity [12]: Active | Activity [13]: Active | MIC [14]: 4 µg/mL | MIC [15]: > 128 µg/mL | MIC [16]: 4 µg/mL | MIC [17]: 4 µg/mL | MIC [18]: 4 µg/mL | MIC [19]: 4 µg/mL | Activity [20]: Active | MIC [21]: 4 µg/mL
